The source of these data is paper PMC6635014 (Dalton transactions (Cambridge, England : 2003), 2019).

Holding throughout (assay type): cell-based
The subject of assay [1] is doxorubicin-sensitive Colo 205 human colonic adenocarcinoma cells. Kind of assay: MTT assay for cytotoxic effect, Colo 205. The settings on record: read-out: IC50 (μM), 72 h Colo 205. The essentials:
(§1)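 Colo 205 and Colo 320/MDR-LRP were kept in RPMI 1640 with 10% heat-inactivated FBS, 2 mM L-glutamine, 1 mM Na-pyruvate and 10 mM HEPES, and detached with Trypsin-Versene. 1x10^4 cells per well went onto 2-fold serial compound dilutions (100 to 0.195 µM; DMSO stocks) for 72 h at 37 °C. Then MTT 4 h, SDS/0.01 M HCl overnight, OD 540/630 nm. IC50 from growth inhibition versus cell and medium controls. SF uses the MRC-5 IC50 from the same assay.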

The test system of assay [2] is MRC-5 non-cancerous human embryonal lung fibroblast cells. The assay can be described thus: MTT assay for cytotoxic effect, MRC-5. The settings on record: read-out: IC50 (μM), 72 h MRC-5. The essentials: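 MRC-5 fibroblasts were grown in EMEM with 10% heat-inactivated FBS and seeded 24 h at 37 °C, 5% CO2. Medium was then replaced by 2-fold serial compound dilutions (100 to 0.195 µM; 10 mM DMSO stocks), 72 h at 37 °C. MTT for 4 h, then SDS in 0.01 M HCl overnight. OD read at 540/630 nm. IC50 from % growth inhibition relative to cell and medium controls.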
For orientation: Tetrazolium dyes change colour on reduction, which living cells bring about.

Assay [3] relates to multidrug resistant Colo 320/MDR-LRP human colonic adenocarcinoma cells. The assay can be described thus: MTT assay for cytotoxic effect, Colo 320. The essentials:
as §1

For the molecule `N.N.[Cl][Pt][Cl]` [Cisplatin, reference compound], the IC50 worked out at 31.9 ± 2.17 µM in assay [1]; 12.4 ± 0.367 µM in assay [2]; 4.81 ± 0.68 µM in assay [3] (read-out: IC50 (μM), 72 h Colo 320, 72 h, MTT). Also, in assay [3] (SF(320) = IC50 MRC-5/IC50 Colo 320), the “SF(320) selectivity factor” value came to 3.

Broadly, the IC50 is the midpoint of a concentration-inhibition curve.
